Experimental data of several laboratories.
Target: Death-associated protein kinase 2 (DAPK2, Homo sapiens, UniProt Q9UIK4)

SMILES | assay | setting | measurement | result
O=C1Nc2ccc(Cl)cc2C1=Cc1cc(Cl)c(O)c(Cl)c1 | cell-free assay | 0.5 µM | remaining signal | 135%
CC(C)(C)c1nc(-c2cccc(NS(=O)(=O)c3c(F)cccc3F)c2F)c(-c2ccnc(N)n2)s1 | enzyme activity, inhibitor, radiometric | 1 µM | remaining activity | 92%
COc1cc(-c2cn(C3CCc4c(F)cccc4N(CC(F)(F)F)C3=O)nn2)ccc1-n1cnc(C)c1 (stereo not shown) | cell-free assay, competition with immobilised ligand | 1 µM | remaining binding | 100%
COc1cc(Cl)c(C(=O)N[C@@H](CN[C@H]2CC[C@@H](N)CC2)Cc2ccc(C#N)cc2)cc1-c1ccc(CN[C@H](C)c2ccc(C)cc2)o1 | enzyme activity, inhibitor | 1 µM | remaining activity | 123%
Cc1nc(C2CCN(C(=O)c3ccc(OC(F)(F)F)cc3N)CC2)c2ncc(N3CCN(C)CC3)cc2n1 | cell-free assay, competition with immobilised ligand | 1 µM | remaining binding | 100%
CNC(=O)c1cc(Oc2ccc(NC(=O)Nc3ccc(Cl)c(C(F)(F)F)c3)cc2)ccn1 | enzyme activity, inhibitor | 0.3 µM | inhibition | 5%
Nc1ncnc2occ(-c3ccc(NC(=O)Nc4cc(C(F)(F)F)ccc4F)cc3)c12 | cell-free assay, inhibitor | 20 µM | remaining signal | 25%
Cc1ccc(Nc2nccc(N(C)c3ccc4c(C)n(C)nc4c3)n2)cc1S(N)(=O)=O | enzyme activity, inhibitor | 10 µM | inhibition | -4%
CN(C)C(=O)Cn1cc(-c2nc([C@@](C)(c3ccc(-c4cnc(N)nc4)cc3)C3CC3)no2)cn1 | cell-free assay, competition with immobilised ligand | 1 µM | remaining binding | 100%
CC(C)(O)[C@H]1CC[C@H](Nc2ccc3ncc(-c4cccc(C(F)(F)F)c4)n3n2)CC1 | enzyme activity, inhibitor | 1 µM | remaining activity | 107%
Cc1cc(NC(=O)c2cccc3cc(-c4cccc5[nH]nc(N)c45)ccc23)ccc1F | enzyme activity, inhibitor | 0.1 µM | activity vs control | 96%
CCCS(=O)(=O)Nc1ccc(F)c(C(=O)c2c[nH]c3ncc(-c4ccc(Cl)cc4)cc23)c1F | enzyme activity, inhibitor | 1 µM | inhibition | < 10%
C[C@@H]1CN(c2cc(-c3nn(C)c4ccc(OC5(C)CC5)cc34)ncn2)C[C@H](C)O1 | cell-free assay, competition with immobilised ligand | 1 µM | remaining binding | 89%
CCCOc1ccc(OC)c(F)c1C(=O)c1ccc(C(=O)N[C@@H]2CNC[C@H]2NC(=O)c2ccc3[nH]ncc3c2)cc1 | enzyme activity, inhibitor | 10 µM | remaining activity | 84%
CCN(CC)c1ccc(C2=NNC(=O)CC2C)cc1[N+](=O)[O-] (stereo not shown) | enzyme activity, inhibitor | 10 µM | remaining activity | 99%
N[C@H]1CCN(c2nccc(-c3cnn4ncccc34)n2)C1 | binding | 1 µM | remaining binding | 98%
